In ChEMBL document CHEMBL4196059, “Design, synthesis, and biological evaluation of stable β6.3-Helices: Discovery of non-hemolytic antibacterial peptides” (Eur J Med Chem, 2018):
Calls of active or inactive are those of the source. The calls are words filed in the database; no cut-off is given here.

Experiments:
[1] = Hemolytic activity against human RBC at 50 uM after 1 hr by Drabkin's assay relative to control; format: ADME, cell-based, Erythrocyte; details: human red blood cells (erythrocytes), read-out: Activity
[2] = Hemolytic activity against human RBC at 25 uM after 1 hr by Drabkin's assay relative to control; format: ADME, cell-based, Erythrocyte; details: human red blood cells (erythrocytes), read-out: Activity
[3] = Hemolytic activity against human RBC at 12.5 uM after 1 hr by Drabkin's assay relative to control; format: ADME, cell-based, Erythrocyte; details: human red blood cells (erythrocytes), read-out: Activity
[4] = Hemolytic activity against human RBC at 6.25 uM after 1 hr by Drabkin's assay relative to control; format: ADME, cell-based, Erythrocyte; details: human red blood cells (erythrocytes), read-out: Activity
[5] = Hemolytic activity against human RBC at 3.125 uM after 1 hr by Drabkin's assay relative to control; format: ADME, cell-based, Erythrocyte; details: human red blood cells (erythrocytes), read-out: Activity
[6] = Hemolytic activity against human RBC at 1.56 uM after 1 hr by Drabkin's assay relative to control; format: ADME, cell-based, Erythrocyte; details: human red blood cells (erythrocytes), read-out: Activity
[7] = Hemolytic activity against human RBC at 0.78 uM after 1 hr by Drabkin's assay relative to control; format: ADME, cell-based, Erythrocyte; details: human red blood cells (erythrocytes), read-out: Activity
[8] = Hemolytic activity against human RBC at 0.39 uM after 1 hr by Drabkin's assay relative to control; format: ADME, cell-based, Erythrocyte; details: human red blood cells (erythrocytes), read-out: Activity
[9] = Hemolytic activity against human RBC at 100 uM after 1 hr by Drabkin's assay relative to control; format: ADME, cell-based, Erythrocyte; details: human red blood cells (erythrocytes), read-out: Activity
Erythrocyte = test: Hemolytic activity against human RBC after 1 hr by Drabkin's assay; format: ADME, cell-based
Staphylococcus aureus = test: Growth inhibition of methicillin-resistant Staphylococcus aureus ATCC 43300 at 32 ug/ml after 18 hrs; format: functional; details: ATCC 43300, 18 h, read-out: GI
Procedure, shortened: (§1)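 Mid-log cultures in cation-adjusted Mueller Hinton broth were added at 5×10^5 CFU/mL to wells at a final compound concentration of 32 μg/mL. Plates stood at 37 °C for 18 h. Growth was read by OD600, and % inhibition was computed against media-only and untreated-bacteria controls.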

Escherichia coli = test: Growth inhibition of Escherichia coli ATCC 25922 at 32 ug/ml after 18 hrs; format: functional; details: ATCC 25922, 18 h, read-out: GI
Procedure, shortened: (§2)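 Mid-log cultures were prepared as above and seeded at 5×10^5 CFU/mL with compound at a final 32 μg/mL, then held static at 37 °C for 18 h. Growth was read as OD600. Percent inhibition was calculated against media-only and bacteria-only controls on the same plate.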

Klebsiella pneumoniae = test: Growth inhibition of multidrug-resistant Klebsiella pneumoniae ATCC 700603 at 32 ug/ml after 18 hrs; format: functional; details: ATCC 700603, 18 h, read-out: GI; procedure, shortened: as §1
Pseudomonas aeruginosa = test: Growth inhibition of Pseudomonas aeruginosa ATCC 27853 at 32 ug/ml after 18 hrs; format: functional; details: ATCC 27853, 18 h, read-out: GI; procedure, shortened: as §2
Acinetobacter baumannii = test: Growth inhibition of Acinetobacter baumannii ATCC 19606 at 32 ug/ml after 18 hrs; format: functional; details: ATCC 19606 = CIP 70.34 = JCM 6841, 18 h, read-out: GI; procedure, shortened: as §2
Cryptococcus neoformans = test: Growth inhibition of Cryptococcus neoformans H99 ATCC 208821 at 32 ug/ml after 24 hrs by resazurin dye-based microspectrophotometric assay; format: functional; details: var. grubii H99 ATCC 208821, 24 h, read-out: GI
Procedure, shortened: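 Yeasts were grown 3 days on YPD agar at 30 °C, suspended from five colonies and diluted in YNB broth to a final 2.5×10^3 CFU/mL. Compound at a final 32 μg/mL; incubated 24 h at 35 °C without shaking. C. albicans was read at OD530. C. neoformans was read as OD600–570 after resazurin (0.001% final) and a further 2 h at 35 °C. Fluconazole was the standard.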

Lipid bilayer = test: Induction of pore formation in POPC vesicles at 20 uM after 3 hrs by carboxyfluorescein dye leakage assay; details: in the assay text read “after 3 mins” for “after 3 hrs”
Procedure, shortened: (§3)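 POPC or DOPC liposomes were hydrated in 10 mM HEPES, 100 mM KCl, pH 7.4, containing 50 mM carboxyfluorescein. Size was checked by dynamic light scattering, and vesicles were used at 2.2×10^10 per mL. Peptide at 20 μM was equilibrated with vesicles for 3 min, and dye leakage was measured.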

Candida albicans = test: Growth inhibition of Candida albicans ATCC 90028 at 32 ug/ml after 24 hrs by OD530 light-scattering microspectrophotometric method; details: ATCC 90028, 24 h, read-out: GI
[10] = Induction of pore formation in DOPC vesicles at 20 uM after 3 hrs by carboxyfluorescein dye leakage assay; details: in the assay text read “after 3 mins” for “after 3 hrs”; procedure, shortened: as §3

Compound	hemolysis at 1 h, 50 µM [1]	hemolysis at 1 h, 25 µM [2]	hemolysis at 1 h, 12.5 µM [3]	hemolysis at 1 h, 6.25 µM [4]	hemolysis at 1 h, 3.125 µM [5]	hemolysis at 1 h, 1.56 µM [6]	hemolysis at 1 h, 0.78 µM [7]	hemolysis at 1 h, 0.39 µM [8]	hemolysis at 1 h, 100 µM [9]	Activity (Erythrocyte)	inhibition of growth at 32 µg/mL (Staphylococcus aureus)	inhibition of growth at 32 µg/mL (Escherichia coli)	inhibition of growth at 32 µg/mL (Klebsiella pneumoniae)	inhibition of growth at 32 µg/mL (Pseudomonas aeruginosa)	inhibition of growth at 32 µg/mL (Acinetobacter baumannii)	inhibition of growth at 32 µg/mL (Cryptococcus neoformans)	Activity (Lipid bilayer)	inhibition of growth at 32 µg/mL (Candida albicans)	Activity [10]
O=C(O)[C@@H]1CCCN1C(=O)N1CCCN1C(=O)[C@@H]1CCCN1C(=O)N1CCCN1C(=O)[C@@H]1CCCN1C(=O)N1CCCN1C(=O)[C@@H]1CCCN1C(=O)N1CCCN1C(=O)OCc1ccccc1	0.09%	-0.361%	0.09%	0.452%	0.452%	0.542%	0.09%	0.09%	0.542%	Dose-dependent effect	27%	4.23%	4.23%	-6.53%	14%	-5.78%	inactive	3.59%	
CC(C)(C)OC(=O)[C@@H]1CCCN1C(=O)N1CCCN1C(=O)[C@@H]1CCCN1C(=O)N1CCCN1C(=O)[C@@H]1CCCN1C(=O)N1CCCN1C(=O)[C@@H]1CCCN1C(=O)N1CCCN1C(=O)OCc1ccccc1	-0.09%	0%	-0.09%	0.09%	0.181%	0.361%	0%	0.08%	0%	Dose-dependent effect	13.6%	-3.42%	-3.42%	-8.9%	30.2%	-0.865%	inactive	4.13%	
CC(C)(C)OC(=O)[C@@H]1CCCN1C(=O)N1CCCN1C(=O)[C@@H]1CCCN1C(=O)N1CCCN1C(=O)[C@@H]1CCCN1C(=O)N1CCCN1C(=O)[C@@H]1CCCN1C(=O)N1CCCN1C(=O)[C@@H]1CCCN1C(=O)N1CCCN1C(=O)[C@@H]1CCCN1C(=O)N1CCCN1C(=O)[C@@H]1CCCN1C(=O)N1CCCN1C(=O)[C@@H]1CCCN1C(=O)N1CCCN1C(=O)[C@@H]1CCCN1C(=O)N1CCCN1C(=O)[C@@H]1CCCN1C(=O)N1CCCN1C(=O)[C@@H]1CCCN1C(=O)N1CCCN1C(=O)[C@@H]1CCCN1C(=O)N1CCCN1C(=O)[C@@H]1CCCN1C(=O)N1CCCN1C(=O)[C@@H]1CCCN1C(=O)N1CCCN1C(=O)[C@@H]1CCCN1C(=O)N1CCCN1C(=O)[C@@H]1CCCN1C(=O)N1CCCN1C(=O)OCc1ccccc1	-0.55%	-0.49%	-0.33%	-0.24%	-0.33%	-0.16%	-0.2%	-0.24%		Dose-dependent effect	25.3%	8.57%	8.57%	-0.85%	-19%	-1.18%		4.41%	inactive
O=CN1CCCN1C(=O)N1CCC[C@H]1C(=O)N1CCCN1C(=O)N1CCC[C@H]1C(=O)N1CCCN1C(=O)N1CCC[C@H]1C(=O)N1CCCN1C(=O)N1CCC[C@H]1C(=O)N1CCCN1C(=O)N1CCC[C@H]1C(=O)N1CCCN1C(=O)N1CCC[C@H]1C(=O)N1CCCN1C(=O)N1CCC[C@H]1C(=O)NCCO	0.4%	0.41%	-0.045%	-0.29%	-0.045%	-0.049%	0.072%	0.023%	1.4%	Dose-dependent effect	13.7%	5.64%	5.64%	-5.12%	6.14%	-8.29%	inactive	3.52%	
